# Test results taken from ChEMBL document CHEMBL1140227, “Histone deacetylase inhibitors through click chemistry” (J Med Chem, 2008).
# Columns and labels:
# Type in all cases: functional
# 786-0 = experiment: Growth inhibition of human 786-0 cells at 10 uM relative to control; details: values are per cent of control
# Method in brief: (§1)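 Single-dose preliminary screen in the NCI human cancer cell line panel, run by the NIH. Percent inhibition of cell line growth was calculated by comparison with untreated samples.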
# NCI-H23 = experiment: Growth inhibition of human NCI-H23 cells at 10 uM relative to control; details: values are per cent of control; method in brief: as §1
# SF-268 = experiment: Growth inhibition of human SF268 cells at 10 uM relative to control; details: values are per cent of control; method in brief: as §1
# PC-3 = experiment: Growth inhibition of human PC3 cells at 10 uM relative to control; details: values are per cent of control; method in brief: as §1
# BT-549 = experiment: Growth inhibition of human BT549 cells at 10 uM relative to control; details: values are per cent of control; method in brief: as §1
# A498 = experiment: Growth inhibition of human A498 cells at 10 uM relative to control; details: values are per cent of control; method in brief: as §1
# Leukemia cell = experiment: cells; details: Homo sapiens
# NCI-H460 = experiment: Growth inhibition of human NCI-H460 cells at 10 uM relative to control; details: values are per cent of control; method in brief: as §1
# OVCAR-5 = experiment: Growth inhibition of human OVCAR5 cells at 10 uM relative to control; details: values are per cent of control; method in brief: as §1
# CCRF-CEM = experiment: Growth inhibition of human CCRF-CEM cells at 10 uM relative to control; details: values are per cent of control; method in brief: as §1
# cells [1] = details: Homo sapiens, Cancer cell lines
# U-251 = experiment: Growth inhibition of human U251 cells at 10 uM relative to control; details: values are per cent of control
# Method in brief: (§2)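 Single-dose NCI human tumour cell line screen, run by the NIH. Percent inhibition of cell line growth was calculated by comparison with untreated samples.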
# ACHN = experiment: Growth inhibition of human ACHN cells at 10 uM relative to control; details: values are per cent of control; method in brief: as §1
# COLO 205 = experiment: Growth inhibition of human COLO205 cells at 10 uM relative to control; details: values are per cent of control; method in brief: as §1
# M14 = experiment: Growth inhibition of human M14 cells at 10 uM relative to control; details: values are per cent of control; method in brief: as §1
# cells [2] = details: Homo sapiens, Cancer cell lines; remark: listed apart in the source
# DU-145 = experiment: Growth inhibition of human DU145 cells at 10 uM relative to control; details: values are per cent of control; method in brief: as §1
# HL-60(TB) = experiment: Growth inhibition of human HL-60(TB) cells at 10 uM relative to control; details: read-out: INH
# Method in brief: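 Single-dose cell line screen run by the NCI (NIH) in its human cancer cell line panel, which includes the leukemia line HL-60(TB). Percent growth inhibition was calculated by comparison with untreated samples.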
# TK-10 = experiment: Growth inhibition of human TK10 cells at 10 uM relative to control; details: values are per cent of control; method in brief: as §2
# HT-29 = experiment: Growth inhibition of human HT-29 cells at 10 uM relative to control; details: values are per cent of control; method in brief: as §1
# cells [3] = details: Homo sapiens, Cancer cell lines; remark: listed apart in the source
# KM12 = experiment: Growth inhibition of human KM12 cells at 10 uM relative to control; details: values are per cent of control; method in brief: as §1
# UO-31 = experiment: Growth inhibition of human UO31 cells at 10 uM relative to control; details: values are per cent of control; method in brief: as §2
# SNB-19 = experiment: Growth inhibition of human SNB19 cells at 10 uM relative to control; details: values are per cent of control; method in brief: as §1
# cells [4] = details: Homo sapiens, Cancer cell lines; remark: listed apart in the source
# HCC 2998 = experiment: Growth inhibition of human HCC2998 cells at 10 uM relative to control; details: values are per cent of control; method in brief: as §1
# CAKI-1 = experiment: Growth inhibition of human Caki1 cells at 10 uM relative to control; details: values are per cent of control; method in brief: as §1
# IGROV-1 = experiment: Growth inhibition of human IGROV1 cells at 10 uM relative to control; details: values are per cent of control; method in brief: as §1
# OVCAR-8 = experiment: Growth inhibition of human OVCAR8 cells at 10 uM relative to control; details: values are per cent of control; method in brief: as §1
# MDA-MB-435 = experiment: Growth inhibition of human MDA-MB-435 cells at 10 uM relative to control; details: values are per cent of control; method in brief: as §1
# MDA-MB-231 = experiment: Growth inhibition of human MDA-MB-231 cells at 10 uM relative to control; details: values are per cent of control; method in brief: as §1
# SF-295 = experiment: Growth inhibition of human SF295 cells at 10 uM relative to control; details: values are per cent of control; method in brief: as §1
structure (smiles),measurement,setting,value
O=C(/C=C/c1cn(CC(=O)Nc2ccccc2)nn1)NO,"growth, % of control at 10 µM",786-0,69.5%
same,"growth, % of control at 10 µM",NCI-H23,82.8%
same,"growth, % of control at 10 µM",SF-268,66.8%
same,"growth, % of control at 10 µM",PC-3,79.7%
same,"growth, % of control at 10 µM",BT-549,83.6%
same,"growth, % of control at 10 µM",A498,105%
same,inhibition at 10 µM,Leukemia cell,84%
same,"growth, % of control at 10 µM",NCI-H460,86.1%
same,"growth, % of control at 10 µM",OVCAR-5,79%
same,"growth, % of control at 10 µM",CCRF-CEM,57.1%
same,growth percent at 10 µM,cells [1],71%
same,"growth, % of control at 10 µM",U-251,86.6%
same,"growth, % of control at 10 µM",ACHN,113%
same,"growth, % of control at 10 µM",COLO 205,117%
same,"growth, % of control at 10 µM",M14,60%
same,growth percent at 10 µM,cells [2],90%
same,"growth, % of control at 10 µM",DU-145,87.8%
same,"growth, % of control at 10 µM",HL-60(TB),153%
same,"growth, % of control at 10 µM",TK-10,101%
same,"growth, % of control at 10 µM",HT-29,51.9%
same,inhibition at 10 µM,cells [3],74%
same,"growth, % of control at 10 µM",KM12,76%
same,"growth, % of control at 10 µM",UO-31,74%
same,"growth, % of control at 10 µM",SNB-19,105%
same,inhibition at 10 µM,cells [4],89%
same,"growth, % of control at 10 µM",HCC 2998,83.5%
same,"growth, % of control at 10 µM",CAKI-1,81.7%
same,"growth, % of control at 10 µM",IGROV-1,86.4%
same,"growth, % of control at 10 µM",OVCAR-8,51.9%
same,"growth, % of control at 10 µM",MDA-MB-435,63.4%
same,"growth, % of control at 10 µM",MDA-MB-231,104%
same,"growth, % of control at 10 µM",SF-295,81.3%
